ChEMBL document CHEMBL4346661, “Design, synthesis and evaluation of novel diaryl-1,5-diazoles derivatives bearing morpholine as potent dual COX-2/5-LOX inhibitors and antitumor agents” (Eur J Med Chem, 2019)
Activity calls are given as the source filed them. The rule behind the calls is not given here.

Legend:
[1] = test system: B16-F10; assay: Induction of apoptosis in mouse B16F10 cells assessed as late apoptosis cells at 6.25 uM incubated for 48 hrs in presence of apoptosis inhibitor z-VAD-fmk by Annexin-V-FITC/propidium iodide staining-based flow cytometric analysis (reference value: 3.13%); type: functional
[2] = test system: B16-F10; assay: Induction of cell cycle arrest in mouse B16F10 cells assessed as cell accumulation at G2 phase at 6.25 uM incubated for 48 hrs by propidium iodide staining-based flow cytometric analysis (reference value: 22.43%); type: functional
[3] = test system: B16-F10; assay: Induction of apoptosis in mouse B16F10 cells assessed as necrosis cells at 25 uM incubated for 48 hrs by Annexin-V-FITC/propidium iodide staining-based flow cytometric analysis (reference value: 0.186%); type: functional
Outline: (§1)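 F10 cells were exposed to 0, 3.125, 6.25, 12.5 or 25 µM for 48 h. Cells were stained with Annexin V/PI and read by flow cytometry. Data are mean ± SD of three independent experiments.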

[4] = test system: MCF7; assay: Antiproliferative activity against human MCF7 cells incubated for 48 hrs by MTT assay; type: functional, cell-based; conditions: MCF7, 48 h
Outline: (§2)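 MTT assay on F10 (murine melanoma), HeLa, A549, MCF-7 and 293T (human renal epithelium) cells. IC50 given as mean ± SD of three independent experiments.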

[5] = test system: B16-F10; assay: Induction of apoptosis in mouse B16F10 cells assessed as necrosis cells at 6.25 uM incubated for 48 hrs in presence of apoptosis inhibitor z-VAD-fmk by Annexin-V-FITC/propidium iodide staining-based flow cytometric analysis (reference value: 0.558%); type: functional
[6] = test system: B16-F10; assay: Induction of apoptosis in mouse B16F10 cells assessed as viable cells at 12.5 uM incubated for 48 hrs in presence of apoptosis inhibitor z-VAD-fmk by Annexin-V-FITC/propidium iodide staining-based flow cytometric analysis (reference value: 92.5%); type: functional; conditions: B16-F10, 48 h, read-out: Activity
[7] = Metabolic stability in mouse B16F10 cells implanted in nude mouse plasma assessed as peak time at 40 mg/kg, ip measured after 24 to 48 hrs by HPLC analysis; type: ADME, organism-based; conditions: in vivo
Outline: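 Tumor-bearing nude mice dosed intraperitoneally. Blood was taken from the eye 24 h later and centrifuged to plasma. The plasma was extracted with ethyl acetate and analysed by HPLC for compound peak retention time.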

[8] = test system: B16-F10; assay: Antiproliferative activity against mouse B16F10 cells incubated for 48 hrs by MTT assay; type: functional, cell-based; conditions: B16-F10, 48 h; outline: as §2
[9] = test system: B16-F10; assay: Induction of apoptosis in mouse B16F10 cells assessed as late apoptosis cells at 12.5 uM incubated for 48 hrs in presence of apoptosis inhibitor z-VAD-fmk by Annexin-V-FITC/propidium iodide staining-based flow cytometric analysis (reference value: 3.13%); type: functional
[10] = test system: HeLa; assay: Antiproliferative activity against human HeLa cells incubated for 48 hrs by MTT assay; type: functional, cell-based; outline: as §2
[11] = test system: HEK-293T; assay: Antiproliferative activity against human 293T cells incubated for 48 hrs by MTT assay; type: cell-based; outline: as §2
[12] = test system: B16-F10; assay: Induction of cell cycle arrest in mouse B16F10 cells assessed as cell accumulation at G1 phase at 12.5 uM incubated for 48 hrs by propidium iodide staining-based flow cytometric analysis (reference value: 59.73%); type: functional
[13] = test system: B16-F10; assay: Induction of apoptosis in mouse B16F10 cells assessed as necrosis cells at 3.125 uM incubated for 48 hrs in presence of apoptosis inhibitor z-VAD-fmk by Annexin-V-FITC/propidium iodide staining-based flow cytometric analysis (reference value: 0.558%); type: functional
[14] = test system: B16-F10; assay: Antitumor activity against mouse B16F10 cells implanted in nude mouse assessed as decrease in tumor weight at 20 mg/kg, ip administered once per 2 days for 14 days by caliper method relative to control; type: functional, organism-based
Outline: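 Nude mice were given 5×10^6 F10 cells subcutaneously in the right flank. At about 100 mm3, 24 mice were randomized into four groups of vehicle or compound. Dosing was intraperitoneal every two days for two weeks. Tumor volume was recorded every other day. Tumors were excised and weighed after the last treatment, and body weight was monitored.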

[15] = test system: B16-F10; assay: Induction of cell cycle arrest in mouse B16F10 cells assessed as cell accumulation at G2 phase at 3.125 uM incubated for 48 hrs by propidium iodide staining-based flow cytometric analysis (reference value: 22.43%); type: functional
[16] = test system: B16-F10; assay: Induction of apoptosis in mouse B16F10 cells assessed as necrosis cells at 12.5 uM incubated for 48 hrs in presence of apoptosis inhibitor z-VAD-fmk by Annexin-V-FITC/propidium iodide staining-based flow cytometric analysis (reference value: 0.558%); type: functional
[17] = test system: B16-F10; assay: Induction of apoptosis in mouse B16F10 cells assessed as viable cells at 6.25 uM incubated for 48 hrs in presence of apoptosis inhibitor z-VAD-fmk by Annexin-V-FITC/propidium iodide staining-based flow cytometric analysis (reference value: 92.5%); type: functional; conditions: B16-F10, 48 h, read-out: Activity
[18] = test system: B16-F10; assay: Induction of apoptosis in mouse B16F10 cells assessed as viable cells at 3.125 uM incubated for 48 hrs by Annexin-V-FITC/propidium iodide staining-based flow cytometric analysis (reference value: 94%); type: functional; conditions: B16-F10, 48 h, read-out: Activity; outline: as §1
[19] = test system: B16-F10; assay: Induction of apoptosis in mouse B16F10 cells assessed as late apoptosis cells at 12.5 uM incubated for 48 hrs by Annexin-V-FITC/propidium iodide staining-based flow cytometric analysis (reference value: 2.88%); type: functional; outline: as §1
[20] = test system: B16-F10; assay: Induction of cell cycle arrest in mouse B16F10 cells assessed as cell accumulation at S phase at 6.25 uM incubated for 48 hrs by propidium iodide staining-based flow cytometric analysis (reference value: 14.16%); type: functional
[21] = test system: B16-F10; assay: Induction of apoptosis in mouse B16F10 cells assessed as necrosis cells at 3.125 uM incubated for 48 hrs by Annexin-V-FITC/propidium iodide staining-based flow cytometric analysis (reference value: 0.186%); type: functional; outline: as §1
[22] = test system: B16-F10; assay: Induction of apoptosis in mouse B16F10 cells assessed as early apoptosis cells at 25 uM incubated for 48 hrs in presence of apoptosis inhibitor z-VAD-fmk by Annexin-V-FITC/propidium iodide staining-based flow cytometric analysis (reference value: 3.83%); type: functional
[23] = test system: B16-F10; assay: Induction of apoptosis in mouse B16F10 cells assessed as late apoptosis cells at 3.125 uM incubated for 48 hrs in presence of apoptosis inhibitor z-VAD-fmk by Annexin-V-FITC/propidium iodide staining-based flow cytometric analysis (reference value: 3.13%); type: functional
[24] = test system: B16-F10; assay: Induction of apoptosis in mouse B16F10 cells assessed as early apoptosis cells at 6.25 uM incubated for 48 hrs by Annexin-V-FITC/propidium iodide staining-based flow cytometric analysis (reference value: 2.93%); type: functional; outline: as §1
[25] = test system: B16-F10; assay: Induction of cell cycle arrest in mouse B16F10 cells assessed as cell accumulation at S phase at 3.125 uM incubated for 48 hrs by propidium iodide staining-based flow cytometric analysis (reference value: 14.16%); type: functional
[26] = species: Homo sapiens; assay: Selectivity index, ratio of IC50 for COX1 (unknown origin) to IC50 for COX2 (unknown origin)
Outline: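 Ratio of COX-1 IC50 to COX-2 IC50, from human COX-1 and human COX-2 inhibitor screening assay kits. Each IC50 is the concentration giving 50% enzyme inhibition, taken as the mean of four determinations.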

[27] = test system: B16-F10; assay: Induction of cell cycle arrest in mouse B16F10 cells assessed as cell accumulation at S phase at 12.5 uM incubated for 48 hrs by propidium iodide staining-based flow cytometric analysis (reference value: 14.16%); type: functional

With `NS(=O)(=O)c1ccc(-n2nc(C(=O)NCCCN3CCOCC3)cc2-c2ccc(C(F)(F)F)cc2)cc1` as the compound, how does the Activity [1] read?
The Activity was 5.34%.

What about the Activity [2] of the same compound?
Its Activity is 31.04%.

And the Activity [3]?
Its Activity is 1.33%.

And the IC50 [4]?
The IC50 was 7.65 µM.

And the Activity [5]?
Its Activity is 0.155%.

What about the viability at 12.5 µM [6] of the same compound?
Its viability at 12.5 µM is 84%.

And the Retention_time [7]?
The Retention_time was 39.95 min.

What about the IC50 [8] of the same compound?
Its IC50 is 6.43 µM.

And the Activity [9]?
Its Activity is 9.78%.

What about the IC50 [10] of the same compound?
The IC50 was 8.08 µM.

And the IC50 [11]?
The IC50 was 194 µM.

What about the Activity [12] of the same compound?
Its Activity is 49.08%.

What about the Activity [13] of the same compound?
The Activity was 0.23%.

What about the Activity [14] of the same compound?
Its Activity is “Active”.

What about the Activity [15] of the same compound?
Its Activity is 28.69%.

What about the Activity [16] of the same compound?
The Activity was 0.105%.

And the viability at 6.25 µM [17]?
Its viability at 6.25 µM is 88.8%.

What about the viability at 3.125 µM [18] of the same compound?
The viability at 3.125 µM was 86.5%.

What about the Activity [19] of the same compound?
The Activity was 5.09%.

What about the Activity [20] of the same compound?
Its Activity is 15.23%.

What about the Activity [21] of the same compound?
The Activity was 0.597%.

And the Activity [22]?
Its Activity is 11.3%.

What about the Activity [23] of the same compound?
The Activity was 4.52%.

And the Activity [24]?
The Activity was 14.5%.

And the Activity [25]?
Its Activity is 11.16%.

What about the Ratio IC50 [26] of the same compound?
Its Ratio IC50 is 189.

And the Activity [27]?
Its Activity is 15.42%.
